According to ChEMBL document CHEMBL3046864, “Synthesis and antifungal activity of a series of N-substituted [2-(2,4-dichlorophenyl)-3-(1,2,4-triazol-1-yl)]propylamines” (J Agric Food Chem, 2007):
In brackets after ≈: the same amount, converted by molar mass. Activity calls are given as the source filed them. The calls are words filed in the database; no cut-off is given here.

Legend:
[1] = tested on: Botrytis cinerea; experiment: Fungicidal activity against Botryotinia fuckeliana assessed as inhibition of radial growth; type: functional, organism-based
Outline: (§1)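 Strains from the IPV collection were maintained on potato dextrose agar. Radial growth on PDA was measured at 100–0.1 mg L-1. % inhibition was taken from the mean difference between treated and control cultures relative to control. % inhibition was plotted on a probit scale against dose to give EC50.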

[2] = tested on: Ustilago maydis; experiment: Fungicidal activity against Ustilago maydis ATCC 14826 assessed as inhibition of fungal cell count; type: functional, organism-based; conditions: Mycosarcoma maydis
Outline: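 U. maydis ATCC 14826 broth cultures were grown in Coursen and Sisler broth with compound. Growth was estimated by sporidial cell count at the end of treatment and expressed as % inhibition versus the untreated control.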

[3] = tested on: Cercospora beticola; experiment: Fungicidal activity against Cercospora beticola assessed as inhibition of radial growth; type: functional, organism-based; outline: as §1
[4] = tested on: Oculimacula yallundae; experiment: Fungicidal activity against Oculimacula yallundae assessed as inhibition of radial growth; type: functional, organism-based; outline: as §1
[5] = tested on: Pyrenophora teres; experiment: Fungicidal activity against Pyrenophora teres assessed as inhibition of radial growth; type: functional, organism-based; outline: as §1
[6] = tested on: Fusarium graminearum; experiment: Fungicidal activity against Fusarium graminearum assessed as inhibition of radial growth; type: functional, organism-based
Outline: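 The Fusarium isolate came from the IPV collection and was kept on PDA. Radial growth was measured on PDA plates at 100–0.1 mg L-1. Percentage inhibition was taken from the mean difference between treated and control cultures. EC50 came from a probit plot of percentage inhibition against dose.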

[7] = tested on: Puccinia recondita; experiment: Antifungal activity against Puccinia recondita infected 125 ug/mL compound […] assessed as inhibition of wheat brown rust disease measured after 10 days post fungal inoculation; type: functional
[8] = tested on: Phytophthora infestans; experiment: Antifungal activity against Phytophthora infestans infected 125 ug/mL compound pre-treated six-leaves stage tomato plant seedlings assessed as inhibition of disease measured after 7 days post fungal inoculation; type: functional
Outline: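 Preventive application before inoculation. Tomato plants were sprayed with a P. infestans zoosporangia suspension (5 × 10^4 mL-1). Plants were held 24 h at 20 ± 1 °C and 100% RH, then moved to a greenhouse at 23 ± 1 °C and 70 ± 10% RH. Diseased leaf area was scored 7 days after inoculation against nontreated plants to give percentage disease inhibition.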

[9] = tested on: Blumeria graminis; experiment: Antifungal activity against Blumeria graminis f. sp. tritici infected in 125 ug/mL […] assessed as inhibition of wheat powdery mildew disease measured after 10 days post fungal inoculation; type: functional
[10] = molecular target: T1, Squalene monooxygenase (Mycosarcoma maydis) (UniProt A0A0D1C8X8); experiment: Inhibition of squalene epoxidase in Ustilago maydis ATCC 14826 assessed as effect on squalene level at 0.01 to 100 mg/L measured after 18 hr post compound treatment
T1 sequence (whole entry): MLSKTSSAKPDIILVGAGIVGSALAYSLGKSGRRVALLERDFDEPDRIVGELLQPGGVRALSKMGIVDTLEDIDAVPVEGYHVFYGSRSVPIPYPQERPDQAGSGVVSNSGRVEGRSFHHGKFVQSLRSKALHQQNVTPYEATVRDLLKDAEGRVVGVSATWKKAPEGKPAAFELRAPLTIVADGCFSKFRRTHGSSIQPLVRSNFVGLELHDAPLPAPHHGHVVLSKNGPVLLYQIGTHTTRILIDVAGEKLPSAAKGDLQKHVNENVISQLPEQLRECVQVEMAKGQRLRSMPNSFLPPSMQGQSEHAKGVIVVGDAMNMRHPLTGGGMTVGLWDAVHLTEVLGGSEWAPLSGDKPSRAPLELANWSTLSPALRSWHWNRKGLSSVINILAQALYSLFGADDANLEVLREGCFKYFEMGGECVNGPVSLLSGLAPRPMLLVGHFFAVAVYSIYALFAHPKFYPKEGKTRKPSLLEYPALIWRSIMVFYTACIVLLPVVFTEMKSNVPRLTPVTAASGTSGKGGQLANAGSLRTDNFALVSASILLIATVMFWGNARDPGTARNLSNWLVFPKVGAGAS
Outline: (§2)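 U. maydis was grown in Coursen and Sisler broth with compound at 0.01–100 mg L-1 for 18 h. Sporidia were harvested by centrifugation, spiked with dihydrocholesterol as a known-amount standard, and saponified in 20% KOH in 60% ethanol for 1 h at 90 °C. The unsaponifiable fraction, including squalene and 14-methyl sterols, was analysed by capillary GC-FID and GC-MS.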

[11] = molecular target: T2, Lanosterol 14-alpha demethylase (Mycosarcoma maydis) (UniProt P49602); experiment: Inhibition of 14alpha-demethylase in Ustilago maydis ATCC 14826 assessed as increase in 14-methyl sterols levels at 0.01 to 100 mg/L measured after 18 hr post compound treatment; outline: as §2
T2 sequence (whole entry): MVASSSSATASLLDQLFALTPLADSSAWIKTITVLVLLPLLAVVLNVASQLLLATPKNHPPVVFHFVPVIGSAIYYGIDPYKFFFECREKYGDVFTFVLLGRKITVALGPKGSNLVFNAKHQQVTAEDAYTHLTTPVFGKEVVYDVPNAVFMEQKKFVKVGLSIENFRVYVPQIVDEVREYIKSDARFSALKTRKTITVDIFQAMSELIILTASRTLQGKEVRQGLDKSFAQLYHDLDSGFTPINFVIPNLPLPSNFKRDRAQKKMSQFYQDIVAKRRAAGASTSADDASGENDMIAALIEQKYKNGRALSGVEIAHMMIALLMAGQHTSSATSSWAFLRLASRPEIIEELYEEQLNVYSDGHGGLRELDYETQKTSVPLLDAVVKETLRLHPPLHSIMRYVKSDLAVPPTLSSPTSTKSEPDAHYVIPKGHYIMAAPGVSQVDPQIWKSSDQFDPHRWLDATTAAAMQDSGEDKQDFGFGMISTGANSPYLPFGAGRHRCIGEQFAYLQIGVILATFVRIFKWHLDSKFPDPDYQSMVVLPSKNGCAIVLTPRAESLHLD

Compound	EC50 [1]	EC50 [2]	EC50 [3]	EC50 [4]	EC50 [5]	EC50 [6]	inhibition (INH) [7]	inhibition (INH) [8]	inhibition (INH) [9]	inhibition [10]	inhibition [11]
CN(C)CC(Cn1cncn1)c1ccc(Cl)cc1Cl (centres undefined)	75 µg/mL (≈ 251 µM)	2.5 µg/mL (≈ 8.36 µM)	8 µg/mL (≈ 26.7 µM)	6.5 µg/mL (≈ 21.7 µM)	42 µg/mL (≈ 140 µM)	> 100 µg/mL	–	–	–	–	–
FC(F)C(F)(F)OCC(Cn1cncn1)c1ccc(Cl)cc1Cl (centres undefined) [TETRACONAZOLE]	0.04 µg/mL (≈ 0.107 µM)	–	–	–	–	–	100%	0%	100%	–	–
CC(=O)NCC(Cn1cncn1)c1ccc(Cl)cc1Cl (centres undefined)	> 100 µg/mL	60 µg/mL (≈ 192 µM)	> 100 µg/mL	> 100 µg/mL	> 100 µg/mL	> 100 µg/mL	–	–	–	–	–
Clc1ccc(C(CN(C2CC2)C2CC2)Cn2cncn2)c(Cl)c1 (centres undefined)	7.5 µg/mL (≈ 21.4 µM)	0.02 µg/mL (≈ 0.0569 µM)	0.4 µg/mL (≈ 1.14 µM)	1.2 µg/mL (≈ 3.42 µM)	5.5 µg/mL (≈ 15.7 µM)	55 µg/mL (≈ 157 µM)	10%	0%	60%	–	–
NCC(Cn1cncn1)c1ccc(Cl)cc1Cl (centres undefined)	> 100 µg/mL	70.3 µg/mL (≈ 259 µM)	> 100 µg/mL	> 100 µg/mL	> 100 µg/mL	> 100 µg/mL	–	–	–	–	–
C=CCNCC(Cn1cncn1)c1ccc(Cl)cc1Cl (centres undefined)	> 100 µg/mL	19.9 µg/mL (≈ 63.9 µM)	31.7 µg/mL (≈ 102 µM)	91.3 µg/mL (≈ 293 µM)	> 100 µg/mL	> 100 µg/mL	–	–	–	–	–
Clc1ccc(C(CNC/C=C/c2ccccc2)Cn2cncn2)c(Cl)c1 (centres undefined)	42 µg/mL (≈ 108 µM)	1.4 µg/mL (≈ 3.61 µM)	2.4 µg/mL (≈ 6.2 µM)	7.5 µg/mL (≈ 19.4 µM)	12 µg/mL (≈ 31 µM)	26 µg/mL (≈ 67.1 µM)	20%	0%	25%	–	–
Clc1ccc(C(CN(Cc2ccccc2)Cc2ccccc2)Cn2cncn2)c(Cl)c1 (centres undefined)	6 µg/mL (≈ 13.3 µM)	0.09 µg/mL (≈ 0.199 µM)	4 µg/mL (≈ 8.86 µM)	17 µg/mL (≈ 37.7 µM)	1.9 µg/mL (≈ 4.21 µM)	> 100 µg/mL	–	–	–	–	–
Clc1ccc(C(CNCc2ccccc2)Cn2cncn2)c(Cl)c1 (centres undefined)	> 100 µg/mL	11.3 µg/mL (≈ 31.3 µM)	2.7 µg/mL (≈ 7.47 µM)	23.4 µg/mL (≈ 64.8 µM)	30.3 µg/mL (≈ 83.9 µM)	> 100 µg/mL	–	–	–	–	–
C/C=C/C(=O)NCC(Cn1cncn1)c1ccc(Cl)cc1Cl (centres undefined)	> 100 µg/mL	20.7 µg/mL (≈ 61 µM)	60.5 µg/mL (≈ 178 µM)	> 100 µg/mL	> 100 µg/mL	> 100 µg/mL	–	–	–	–	–
CC(C)(C)c1ccc(CN(Cc2ccc(C(C)(C)C)cc2)CC(Cn2cncn2)c2ccc(Cl)cc2Cl)cc1 (centres undefined)	> 100 µg/mL	9 µg/mL (≈ 16 µM)	7 µg/mL (≈ 12.4 µM)	> 100 µg/mL	> 100 µg/mL	> 100 µg/mL	–	–	–	–	–
Clc1ccc(C(CN(C/C=C/c2ccccc2)C/C=C/c2ccccc2)Cn2cncn2)c(Cl)c1 (centres undefined)	> 100 µg/mL	0.65 µg/mL (≈ 1.29 µM)	12.5 µg/mL (≈ 24.8 µM)	> 100 µg/mL	6 µg/mL (≈ 11.9 µM)	> 100 µg/mL	–	–	–	–	–
C=CCN(CC=C)CC(Cn1cncn1)c1ccc(Cl)cc1Cl (centres undefined)	10 µg/mL (≈ 28.5 µM)	0.22 µg/mL (≈ 0.626 µM)	2.6 µg/mL (≈ 7.4 µM)	3.6 µg/mL (≈ 10.2 µM)	6.5 µg/mL (≈ 18.5 µM)	> 100 µg/mL	25%	0%	30%	inactive	Active
O=C(NCC(Cn1cncn1)c1ccc(Cl)cc1Cl)c1ccccc1 (centres undefined)	100 µg/mL (≈ 266 µM)	1.9 µg/mL (≈ 5.06 µM)	2.5 µg/mL (≈ 6.66 µM)	80.3 µg/mL (≈ 214 µM)	11.5 µg/mL (≈ 30.6 µM)	> 100 µg/mL	–	–	–	–	–
C=CCN(CC(Cn1cncn1)c1ccc(Cl)cc1Cl)C1CC1 (centres undefined)	4.4 µg/mL (≈ 12.5 µM)	0.01 µg/mL (≈ 0.0285 µM)	0.2 µg/mL (≈ 0.569 µM)	0.8 µg/mL (≈ 2.28 µM)	3.2 µg/mL (≈ 9.11 µM)	55 µg/mL (≈ 157 µM)	–	–	–	–	–
C#CCN(CC#C)CC(Cn1cncn1)c1ccc(Cl)cc1Cl (centres undefined)	4.9 µg/mL (≈ 14.1 µM)	0.14 µg/mL (≈ 0.403 µM)	1.1 µg/mL (≈ 3.17 µM)	2.8 µg/mL (≈ 8.06 µM)	2.1 µg/mL (≈ 6.05 µM)	9 µg/mL (≈ 25.9 µM)	15%	0%	35%	–	–
C#CCNCC(Cn1cncn1)c1ccc(Cl)cc1Cl (centres undefined)	38 µg/mL (≈ 123 µM)	1.3 µg/mL (≈ 4.2 µM)	4 µg/mL (≈ 12.9 µM)	11 µg/mL (≈ 35.6 µM)	38 µg/mL (≈ 123 µM)	> 100 µg/mL	–	–	–	–	–
